Assay results from ChEMBL document CHEMBL2016496, “The SAR development of dihydroimidazoisoquinoline derivatives as phosphodiesterase 10A inhibitors for the treatment of schizophrenia” (Bioorg Med Chem Lett, 2012).
Activity calls are given as the source filed them. No cut-off for these calls is given here.

Legend:
[1] = molecular target: cAMP and cAMP-inhibited cGMP 3',5'-cyclic phosphodiesterase 10A (Homo sapiens, UniProt Q9Y233); experiment: Inhibition of human recombinant PDE10A assessed as inhibition of [3H]cAMP hydrolysis by scintillation proximity assay
Method in brief: (§1)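 Scintillation proximity assay on recombinant human PDEs 1–11, with [³H]cAMP as substrate and hydrolysis of cAMP to AMP as read-out. Ki values are means of two experiments.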

[2] = molecular target: Dual 3',5'-cyclic-AMP and -GMP phosphodiesterase 11A (Homo sapiens, UniProt Q9HCR9); experiment: Inhibition of human recombinant PDE11 assessed as inhibition of [3H]cAMP hydrolysis by scintillation proximity assay; method in brief: as §1
[3] = molecular target: High affinity cGMP-specific 3',5'-cyclic phosphodiesterase 9A (Homo sapiens, UniProt O76083); experiment: Inhibition of human recombinant PDE9 assessed as inhibition of [3H]cAMP hydrolysis by scintillation proximity assay; method in brief: as §1
[4] = molecular target: cGMP-dependent 3',5'-cyclic phosphodiesterase (Homo sapiens, UniProt O00408); experiment: Inhibition of human recombinant PDE2 assessed as inhibition of [3H]cAMP hydrolysis by scintillation proximity assay; method in brief: as §1
[5] = Solubility of the compound in 2% DMSO at pH 7.4; assay type: physicochemical
[6] = Clearance in rat hepatocytes assessed per 10^6 cells; assay type: ADME, cell-based, Hepatocyte; conditions: read-out: CLH
[7] = molecular target: cGMP-specific 3',5'-cyclic phosphodiesterase (Homo sapiens, UniProt O76074); experiment: Inhibition of human recombinant PDE5 assessed as inhibition of [3H]cAMP hydrolysis by scintillation proximity assay; method in brief: as §1
[8] = Clearance in monkey hepatocytes assessed per 10^6 cells; assay type: ADME, cell-based, Macaca mulatta, Hepatocyte; conditions: rhesus monkey, read-out: CLH
[9] = Dissociation constant, pKa of the compound; assay type: physicochemical
[10] = molecular target: Phosphodiesterase 8 (Homo sapiens, UniProt O95263+O60658); experiment: Inhibition of human recombinant PDE8 assessed as inhibition of [3H]cAMP hydrolysis by scintillation proximity assay; assay type: protein assay; method in brief: as §1
[11] = molecular target: hERG (KCNH2) (Homo sapiens, UniProt Q12809); experiment: Inhibition of human ERG at 10 uM
Method in brief: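 hERG inhibition was measured on the IonWorks platform at 10 µM.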

[12] = molecular target: T1, cGMP-inhibited 3',5'-cyclic phosphodiesterase 3A (Homo sapiens, UniProt Q14432); experiment: Inhibition of human recombinant PDE3A assessed as inhibition of [3H]cAMP hydrolysis by scintillation proximity assay; method in brief: as §1
[13] = molecular target: T2, High affinity 3',5'-cyclic-AMP phosphodiesterase 7A (Homo sapiens, UniProt Q13946); experiment: Inhibition of human recombinant PDE7A1 assessed as inhibition of [3H]cAMP hydrolysis by scintillation proximity assay; method in brief: as §1
[14] = Clearance in human hepatocytes assessed per 10^6 cells; assay type: ADME, cell-based, Hepatocyte; conditions: read-out: CLH
[15] = molecular target: Phosphodiesterase 1 (Homo sapiens, UniProt P54750+Q01064+Q14123); experiment: Inhibition of human recombinant PDE1 assessed as inhibition of [3H]cAMP hydrolysis by scintillation proximity assay; assay type: protein assay; method in brief: as §1
[16] = molecular target: Phosphodiesterase 6; experiment: Inhibition of human recombinant PDE6 assessed as inhibition of [3H]cAMP hydrolysis by scintillation proximity assay; assay type: protein assay; method in brief: as §1
[17] = molecular target: Phosphodiesterase 4 (Homo sapiens, UniProt P27815+Q08499+Q07343+Q08493); experiment: Inhibition of human recombinant PDE4 assessed as inhibition of [3H]cAMP hydrolysis by scintillation proximity assay; assay type: protein assay; method in brief: as §1
[18] = molecular target: T1, cGMP-inhibited 3',5'-cyclic phosphodiesterase 3A; experiment: Inhibition of human recombinant PDE3A assessed as inhibition of [3H]cAMP hydrolysis at 3 uM by scintillation proximity assay
Method in brief: (§2)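 Recombinant human PDE3A or PDE7A1 was tested at a single 3 µM level in the scintillation proximity assay, with [³H]cAMP as substrate and cAMP-to-AMP hydrolysis as read-out. Results are expressed as % inhibition.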

[19] = system: Rattus norvegicus; experiment: Antipsychotic activity in CD rat assessed as inhibition of MK801-induced hyperactivity at 30 mg/kg, po; assay type: functional, organism-based; parameters: dose 30 mg/kg
Method in brief: (§3)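 Male CD rats were habituated to locomotor activity chambers 24 h before testing. On test day, MK-801 (0.3 mg/kg, sc) was co-administered with the PDE10 inhibitor (po) and the rats were placed in the apparatus. Inhibition is the activity of the inhibitor+MK-801 group as a percent of the vehicle+MK-801 group.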

[20] = Drug uptake in CD rat brain at 30 mg/kg, po after 1 hr; assay type: ADME, organism-based; parameters: dose 30 mg/kg, route oral
[21] = Toxicity in Cebus monkey assessed as akathisia at 3 to 6 mg/kg, po; assay type: organism-based; parameters: dose 3-6 mg/kg, route oral; conditions: in vivo
[22] = Toxicity in Cebus monkey assessed as extrapyramidal symptoms at 3 to 6 mg/kg, po; assay type: organism-based; parameters: dose 3-6 mg/kg, route oral; conditions: in vivo
[23] = molecular target: T2, High affinity 3',5'-cyclic-AMP phosphodiesterase 7A; experiment: Inhibition of human recombinant PDE7A1 assessed as inhibition of [3H]cAMP hydrolysis at 3 uM by scintillation proximity assay; method in brief: as §2
[24] = system: Rattus norvegicus; experiment: Antipsychotic activity in CD rat assessed as inhibition of MK801-induced hyperactivity at 3 mg/kg, po; assay type: functional, organism-based; parameters: dose 3 mg/kg; method in brief: as §3
[25] = Efflux ratio in human Caco2 cells; assay type: ADME, cell-based; conditions: Caco-2

Sequence of cGMP-dependent 3',5'-cyclic phosphodiesterase (O00408 whole entry): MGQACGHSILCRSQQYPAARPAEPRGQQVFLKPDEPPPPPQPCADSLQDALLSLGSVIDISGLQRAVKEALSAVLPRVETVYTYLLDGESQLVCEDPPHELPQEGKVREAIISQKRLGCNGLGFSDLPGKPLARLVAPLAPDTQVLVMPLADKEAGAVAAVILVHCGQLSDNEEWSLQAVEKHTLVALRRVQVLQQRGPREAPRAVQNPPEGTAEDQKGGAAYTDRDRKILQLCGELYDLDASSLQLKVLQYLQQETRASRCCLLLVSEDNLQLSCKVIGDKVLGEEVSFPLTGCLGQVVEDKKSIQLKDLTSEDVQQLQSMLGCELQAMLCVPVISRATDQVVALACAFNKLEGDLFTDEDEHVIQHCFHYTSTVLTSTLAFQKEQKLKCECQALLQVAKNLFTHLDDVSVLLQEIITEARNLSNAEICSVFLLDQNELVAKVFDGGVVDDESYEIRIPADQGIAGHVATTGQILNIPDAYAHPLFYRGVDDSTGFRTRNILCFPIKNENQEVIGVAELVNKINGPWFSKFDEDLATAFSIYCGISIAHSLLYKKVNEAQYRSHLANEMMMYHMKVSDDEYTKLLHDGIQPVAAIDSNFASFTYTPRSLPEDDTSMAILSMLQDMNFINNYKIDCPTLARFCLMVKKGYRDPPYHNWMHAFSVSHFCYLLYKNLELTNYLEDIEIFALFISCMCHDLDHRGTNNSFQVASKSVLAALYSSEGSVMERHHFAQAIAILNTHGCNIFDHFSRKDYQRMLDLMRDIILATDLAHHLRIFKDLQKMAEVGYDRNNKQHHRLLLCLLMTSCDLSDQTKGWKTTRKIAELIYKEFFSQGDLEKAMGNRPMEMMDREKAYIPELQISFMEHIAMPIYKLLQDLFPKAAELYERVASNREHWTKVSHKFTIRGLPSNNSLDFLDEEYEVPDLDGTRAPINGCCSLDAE
Sequence of High affinity cGMP-specific 3',5'-cyclic phosphodiesterase 9A (O76083 whole entry): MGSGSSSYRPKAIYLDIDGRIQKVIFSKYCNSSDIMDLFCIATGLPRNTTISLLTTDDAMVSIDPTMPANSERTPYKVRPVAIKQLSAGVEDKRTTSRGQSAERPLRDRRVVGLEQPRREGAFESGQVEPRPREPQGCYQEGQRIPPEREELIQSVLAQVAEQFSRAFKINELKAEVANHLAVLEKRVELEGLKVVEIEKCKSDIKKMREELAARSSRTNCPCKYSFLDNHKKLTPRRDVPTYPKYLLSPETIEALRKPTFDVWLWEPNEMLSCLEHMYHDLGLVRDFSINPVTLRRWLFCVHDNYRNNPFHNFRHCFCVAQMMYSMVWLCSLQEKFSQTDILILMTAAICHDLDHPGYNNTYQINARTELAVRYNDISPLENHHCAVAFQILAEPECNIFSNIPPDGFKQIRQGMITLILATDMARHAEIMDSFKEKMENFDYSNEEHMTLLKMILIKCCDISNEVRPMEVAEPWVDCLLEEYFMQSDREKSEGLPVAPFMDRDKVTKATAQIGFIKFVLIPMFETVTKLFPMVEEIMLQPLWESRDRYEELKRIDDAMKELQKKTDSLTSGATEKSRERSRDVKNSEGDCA
T1 sequence (Q14432 whole entry): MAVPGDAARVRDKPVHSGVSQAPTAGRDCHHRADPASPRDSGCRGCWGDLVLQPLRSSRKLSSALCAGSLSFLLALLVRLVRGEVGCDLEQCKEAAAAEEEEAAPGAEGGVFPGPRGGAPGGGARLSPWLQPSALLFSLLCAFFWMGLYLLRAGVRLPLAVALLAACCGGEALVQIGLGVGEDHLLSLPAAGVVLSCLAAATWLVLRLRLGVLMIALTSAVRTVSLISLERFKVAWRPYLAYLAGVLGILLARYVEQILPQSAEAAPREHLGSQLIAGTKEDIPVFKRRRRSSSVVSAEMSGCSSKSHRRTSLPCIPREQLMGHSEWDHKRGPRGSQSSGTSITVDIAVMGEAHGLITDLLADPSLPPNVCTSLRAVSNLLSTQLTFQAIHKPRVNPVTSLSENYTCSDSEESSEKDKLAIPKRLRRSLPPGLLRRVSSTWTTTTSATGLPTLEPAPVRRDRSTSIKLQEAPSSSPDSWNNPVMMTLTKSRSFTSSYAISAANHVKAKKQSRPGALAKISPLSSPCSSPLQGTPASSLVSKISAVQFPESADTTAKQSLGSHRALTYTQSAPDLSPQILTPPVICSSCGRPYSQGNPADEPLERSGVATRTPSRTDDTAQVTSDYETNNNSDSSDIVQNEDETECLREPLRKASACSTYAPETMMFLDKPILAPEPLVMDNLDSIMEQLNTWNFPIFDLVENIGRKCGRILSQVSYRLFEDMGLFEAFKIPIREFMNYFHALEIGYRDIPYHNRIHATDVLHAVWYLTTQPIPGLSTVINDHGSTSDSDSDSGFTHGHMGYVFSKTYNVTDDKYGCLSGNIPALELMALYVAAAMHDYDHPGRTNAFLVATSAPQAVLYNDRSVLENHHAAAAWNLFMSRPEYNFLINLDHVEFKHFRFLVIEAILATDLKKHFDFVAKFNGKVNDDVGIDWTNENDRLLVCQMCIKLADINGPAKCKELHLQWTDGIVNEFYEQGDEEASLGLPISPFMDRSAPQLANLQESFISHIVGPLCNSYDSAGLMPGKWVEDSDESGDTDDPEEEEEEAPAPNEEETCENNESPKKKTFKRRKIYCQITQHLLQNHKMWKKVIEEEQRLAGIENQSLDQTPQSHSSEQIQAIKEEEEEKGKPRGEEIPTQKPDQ
T2 sequence (Q13946 whole entry): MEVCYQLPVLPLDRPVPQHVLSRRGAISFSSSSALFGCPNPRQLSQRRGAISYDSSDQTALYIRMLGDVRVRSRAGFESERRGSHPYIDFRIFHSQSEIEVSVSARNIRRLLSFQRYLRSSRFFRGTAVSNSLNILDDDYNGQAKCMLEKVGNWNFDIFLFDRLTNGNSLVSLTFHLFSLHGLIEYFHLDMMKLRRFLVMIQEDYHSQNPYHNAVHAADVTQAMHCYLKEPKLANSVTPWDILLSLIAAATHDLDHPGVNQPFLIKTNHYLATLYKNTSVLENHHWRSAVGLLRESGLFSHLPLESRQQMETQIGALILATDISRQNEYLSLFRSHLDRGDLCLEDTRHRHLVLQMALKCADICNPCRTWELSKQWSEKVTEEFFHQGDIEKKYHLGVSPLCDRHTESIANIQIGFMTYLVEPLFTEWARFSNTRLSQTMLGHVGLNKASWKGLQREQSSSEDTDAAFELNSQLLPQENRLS
Sequence of Dual 3',5'-cyclic-AMP and -GMP phosphodiesterase 11A (Q9HCR9 whole entry): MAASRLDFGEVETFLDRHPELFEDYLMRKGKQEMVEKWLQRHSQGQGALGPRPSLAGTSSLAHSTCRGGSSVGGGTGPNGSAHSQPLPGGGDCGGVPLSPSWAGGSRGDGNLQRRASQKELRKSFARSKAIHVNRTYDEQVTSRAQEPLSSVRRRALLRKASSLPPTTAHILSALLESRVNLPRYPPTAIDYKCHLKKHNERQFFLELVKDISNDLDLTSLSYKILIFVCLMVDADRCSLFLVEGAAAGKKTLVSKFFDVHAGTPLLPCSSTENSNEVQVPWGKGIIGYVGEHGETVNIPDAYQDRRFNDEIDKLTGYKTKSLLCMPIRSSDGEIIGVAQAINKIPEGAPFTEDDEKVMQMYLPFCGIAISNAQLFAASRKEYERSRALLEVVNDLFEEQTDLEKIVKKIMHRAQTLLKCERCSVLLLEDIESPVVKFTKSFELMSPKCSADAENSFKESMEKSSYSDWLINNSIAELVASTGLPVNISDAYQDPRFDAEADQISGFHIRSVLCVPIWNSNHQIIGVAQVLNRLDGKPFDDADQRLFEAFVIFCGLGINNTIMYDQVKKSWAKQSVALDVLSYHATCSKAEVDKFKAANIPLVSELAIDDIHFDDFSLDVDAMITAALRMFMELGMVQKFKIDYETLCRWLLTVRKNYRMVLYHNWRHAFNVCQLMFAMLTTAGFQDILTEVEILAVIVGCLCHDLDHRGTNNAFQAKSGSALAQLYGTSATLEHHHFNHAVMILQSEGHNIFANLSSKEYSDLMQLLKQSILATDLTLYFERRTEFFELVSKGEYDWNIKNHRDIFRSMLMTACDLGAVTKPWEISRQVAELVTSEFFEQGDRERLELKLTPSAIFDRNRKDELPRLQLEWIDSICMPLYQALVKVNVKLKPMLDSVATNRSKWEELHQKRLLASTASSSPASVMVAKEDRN

Row | Structure (SMILES) | Ki [1] [nM] | hepatocyte CLint [6] [µL/min/1e6 cells] | hepatocyte CLint [8] [µL/min/1e6 cells] | Ki [12] [nM] | Ki [13] [nM] | hepatocyte CLint [14] [µL/min/1e6 cells] | other results
1 | COc1cc2c(cc1OC)-c1c(C3CCCCC3)ncn1CC2 | 199 | – | – | – | – | – | –
2 | COc1cc2c(cc1OC)-c1c(-c3ccccn3)ncn1CC2 | 240 | – | – | – | – | – | –
3 | COc1cccc(-c2ncn3c2-c2cc(OC)c(OC)cc2CC3)c1 | 30 | 61 | 66 | 136 | 5540 | > 14 | –
4 | COc1cc2c(cc1OC)-c1c(-c3ccccc3)ncn1CC2 | 121 | – | – | – | – | – | –
5 | COc1cc2c(cc1OC)-c1c(-c3cnc(C(=O)NCc4ccccc4)s3)ncn1CC2 | 40 | – | – | > 100000 | 507 | – | –
6 | COc1cc2c(cc1OC)-c1c(-c3cnc(C(=O)N4CCCOCC4)s3)ncn1CC2 | 1.5 | – | – | 24 | 269 | – | –
7 | COc1cc2c(cc1OC)-c1c(-c3ccccc3OC)ncn1CC2 | 212 | – | – | – | – | – | –
8 | CCOc1cccc(-c2ncn3c2-c2cc(OC)c(OC)cc2CC3)c1 | 8 | 61 | 66 | 277 | 3760 | > 14 | –
9 | COc1cc2c(cc1OC)-c1c(-c3cncs3)ncn1CC2 | – | – | – | 555 | 3700 | – | Ki [2]: > 2000 nM; Ki [3]: > 2000 nM; Ki [4]: > 2000 nM; Activity [19]: Active; solubility [5]: > 200 µM; concentration at 1 h [20]: 350 ng/g; Ki [7]: > 2000 nM; pKa [9]: 4.3; Ki [10]: > 2000 nM; inhibition at 10 µM [11]: 26%; Ki [15]: > 2000 nM; Ki [16]: > 2000 nM; Ki [17]: > 2000 nM
10 | COc1cc2c(cc1OC)-c1c(-c3cnc(C(=O)NC4CCOCC4)s3)ncn1CC2 | 4.3 | 5.7 | 22.7 | 828 | 550 | 1.4 | –
11 | COc1cc2c(cc1OC)-c1c(-c3cncn3C)ncn1CC2 | 264 | – | – | – | – | – | –
12 | COc1cc2c(cc1OC)-c1c(-c3cncnc3)ncn1CC2 | 40 | – | – | – | – | – | inhibition [23]: 13%; inhibition [18]: 14%
13 | COc1cc2c(cc1OC)-c1c(-c3cnc(C)s3)ncn1CC2 | 186 | – | – | – | – | – | –
14 | COc1cc2c(cc1OC)-c1c(-c3cccc(Cl)c3)ncn1CC2 | 33 | 61 | 66 | 954 | 6930 | > 14 | –
15 | COc1cc2c(cc1OC)-c1c(-c3cnc(CN4CCOCC4)s3)ncn1CC2 | 6.6 | – | – | 148 | 4600 | – | –
16 | COc1cc2c(cc1OC)-c1c(-c3cnc(C(=O)N4CCOCC4)s3)ncn1CC2 | 10 | – | – | 99 | 613 | – | –
17 | COc1cc2c(cc1OC)-c1c(-c3cnc(CN4CCCOCC4)s3)ncn1CC2 | 3.8 | – | – | 224 | 3770 | – | –
18 | COc1cc2c(cc1OC)-c1c(-c3ccccc3Cl)ncn1CC2 | 628 | – | – | – | – | – | –
19 | COc1cc2c(cc1OC)-c1c(-c3cocn3)ncn1CC2 | 508 | – | – | – | – | – | –
20 | COc1cc2c(cc1OC)-c1c(-c3cnc(C(=O)N(C)C(C)(C)C)s3)ncn1CC2 | 8.7 | 49 | 59 | 149 | 243 | 66 | Ki [2]: > 2000 nM; Ki [3]: > 2000 nM; Ki [4]: > 2000 nM; solubility [5]: > 200 µM; Ki [7]: > 2000 nM; pKa [9]: 4; Ki [10]: > 2000 nM; inhibition at 10 µM [11]: 40%; Ki [15]: > 2000 nM; Ki [16]: > 2000 nM; Ki [17]: > 2000 nM
21 | COc1cc2c(cc1OC)-c1c(-c3cccnc3)nc(C)n1CC2 | 25 | 3.6 | 26.6 | 727 | 5980 | 0.4 | Ki [2]: > 7950 nM; Ki [3]: > 7950 nM; Ki [4]: > 7950 nM; solubility [5]: > 200 µM; Ki [7]: > 7950 nM; pKa [9]: 4; Ki [10]: > 7950 nM; inhibition at 10 µM [11]: 29%; Ki [15]: > 7950 nM; Ki [16]: > 7950 nM; Ki [17]: > 7950 nM

Continued by falling Ki [1], values first:

Row | Ki [1] [nM] | hepatocyte CLint [6] [µL/min/1e6 cells] | hepatocyte CLint [8] [µL/min/1e6 cells] | Ki [12] [nM] | Ki [13] [nM] | hepatocyte CLint [14] [µL/min/1e6 cells] | Structure (SMILES) | other results
22 | 861 | – | – | – | – | – | COc1cc2c(cc1OC)-c1c(-c3cscn3)ncn1CC2 | –
23 | 183 | – | – | – | – | – | COc1cc2c(cc1OC)-c1c(-c3ccc(Cl)cc3)ncn1CC2 | –
24 | 114 | – | – | – | – | – | COc1ccc(-c2ncn3c2-c2cc(OC)c(OC)cc2CC3)cc1 | –
25 | 101 | – | – | – | – | – | COc1cc2c(cc1OC)-c1c(-c3ccncc3)ncn1CC2 | –
26 | 32 | 61 | 66 | 1280 | 10100 | > 14 | COc1cc2c(cc1OC)-c1c(-c3cccc(Br)c3)ncn1CC2 | –
27 | 31 | – | 67 | 1740 | 11100 | 25 | COc1cc2c(cc1OC)-c1c(-c3cnco3)ncn1CC2 | –
28 | 29 | 11.8 | 38.7 | 449 | – | 1.7 | COc1cc2c(cc1OC)-c1c(-c3cccnc3)ncn1CC2 | Ki [2]: > 4270 nM; Ki [3]: > 4270 nM; Activity [21]: Non-toxic; Ki [4]: > 4270 nM; Activity [22]: Non-toxic; solubility [5]: > 200 µM; Ki [7]: > 4270 nM; pKa [9]: 3.5; inhibition [23]: 45%; Ki [10]: > 4274 nM; Activity [24]: Active; inhibition at 10 µM [11]: 24%; efflux ratio [25]: 1.4; Ki [15]: > 4274 nM; Ki [16]: > 4274 nM; Ki [17]: > 4274 nM
29 | 26 | – | – | 177 | 2470 | – | COc1cc2c(cc1OC)-c1c(-c3cnc(N4CCOCC4)s3)ncn1CC2 | –
30 | 26 | – | – | 540 | 4600 | – | COc1cc2c(cc1OC)-c1c(-c3cnc(CO)s3)ncn1CC2 | –
31 | 20 | 9.2 | 65.5 | 968 | 6120 | 7.5 | COc1cc2c(cc1OC)-c1c(-c3cncs3)nc(C)n1CC2 | Ki [2]: > 7100 nM; Ki [3]: > 7100 nM; Ki [4]: > 7100 nM; solubility [5]: > 150 µM; Ki [7]: > 7100 nM; pKa [9]: 5; Ki [10]: > 7100 nM; inhibition at 10 µM [11]: 10%; Ki [15]: > 7100 nM; Ki [16]: > 7100 nM; Ki [17]: > 7100 nM
32 | 12 | – | – | – | – | – | COc1cc2c(cc1OC)-c1c(-c3cccnc3)ncn1C(C)C2 (stereo unspecified) | inhibition [18]: 97%
33 | 6.4 | 61 | 66 | 1470 | 7500 | > 14 | COc1cc2c(cc1OC)-c1c(-c3cccc(N4CCOCC4)c3)ncn1CC2 | –
